Measurements: publication PMC8055291 (Journal of Inflammation Research, 2021)

Columns and labels:
Experiment in all cases: SPR analysis
Format in all cases: binding
[1] = biological target: mitogen-activated protein kinase (MAPK1) (Homo sapiens, UniProt P28482); details: for kon: read-out: Ka (association rate constant); for koff: read-out: Kd (dissociation rate constant)
Procedure, shortened: (§1)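 Each protein was amine-coupled to the chip after NHS/EDC (1:1, v/v) activation, at 14,874 RU (MMP-9), 11,000 RU (MAPK1), 11,800 RU (NFKB1) and 11,000 RU (TNF-α). A reference channel was activated and blocked without protein. Analytes flowed at 30 μL/min, with 60 s association and 120 s dissociation. Curves were fitted with 1:1 Langmuir and steady-state affinity models to give Ka, Kd and KD.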

[2] = biological target: T1, nuclear factor kappa B (NFKB1) (Homo sapiens, UniProt P19838)
T1 sequence (P19838 1-968): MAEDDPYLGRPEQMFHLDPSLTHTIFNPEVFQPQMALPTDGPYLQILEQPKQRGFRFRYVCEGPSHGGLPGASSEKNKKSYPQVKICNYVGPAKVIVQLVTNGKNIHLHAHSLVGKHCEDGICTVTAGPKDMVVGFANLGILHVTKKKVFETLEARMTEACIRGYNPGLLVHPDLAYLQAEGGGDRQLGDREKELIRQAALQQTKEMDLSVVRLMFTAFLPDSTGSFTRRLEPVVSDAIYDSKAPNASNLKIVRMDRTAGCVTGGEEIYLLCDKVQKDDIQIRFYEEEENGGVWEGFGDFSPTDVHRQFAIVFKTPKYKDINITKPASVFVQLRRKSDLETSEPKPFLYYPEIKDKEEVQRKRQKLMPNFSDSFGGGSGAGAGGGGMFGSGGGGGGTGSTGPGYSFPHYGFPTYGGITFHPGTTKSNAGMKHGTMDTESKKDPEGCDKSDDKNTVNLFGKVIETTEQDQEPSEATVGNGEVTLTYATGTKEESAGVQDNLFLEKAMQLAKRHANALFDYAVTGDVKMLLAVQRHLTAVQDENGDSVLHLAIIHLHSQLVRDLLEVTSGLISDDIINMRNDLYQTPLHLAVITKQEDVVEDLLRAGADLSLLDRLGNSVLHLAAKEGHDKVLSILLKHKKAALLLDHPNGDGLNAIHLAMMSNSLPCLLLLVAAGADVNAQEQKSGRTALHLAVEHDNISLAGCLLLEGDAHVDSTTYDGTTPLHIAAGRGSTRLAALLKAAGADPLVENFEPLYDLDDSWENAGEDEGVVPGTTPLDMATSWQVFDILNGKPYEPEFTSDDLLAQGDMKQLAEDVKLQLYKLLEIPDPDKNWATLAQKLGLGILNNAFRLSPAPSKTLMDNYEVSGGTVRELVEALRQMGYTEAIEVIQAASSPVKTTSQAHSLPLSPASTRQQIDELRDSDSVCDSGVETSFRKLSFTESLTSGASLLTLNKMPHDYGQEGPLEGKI
Procedure, shortened: as §1

[3] = biological target: tumor necrosis factor (TNF-α) (Homo sapiens, UniProt P01375)
Procedure, shortened: as §1

[4] = biological target: matrix metalloproteinase-9 (MMP-9) (Homo sapiens, UniProt P14780)
Procedure, shortened: as §1

Sequence of mitogen-activated protein kinase (MAPK1) (P28482 whole entry): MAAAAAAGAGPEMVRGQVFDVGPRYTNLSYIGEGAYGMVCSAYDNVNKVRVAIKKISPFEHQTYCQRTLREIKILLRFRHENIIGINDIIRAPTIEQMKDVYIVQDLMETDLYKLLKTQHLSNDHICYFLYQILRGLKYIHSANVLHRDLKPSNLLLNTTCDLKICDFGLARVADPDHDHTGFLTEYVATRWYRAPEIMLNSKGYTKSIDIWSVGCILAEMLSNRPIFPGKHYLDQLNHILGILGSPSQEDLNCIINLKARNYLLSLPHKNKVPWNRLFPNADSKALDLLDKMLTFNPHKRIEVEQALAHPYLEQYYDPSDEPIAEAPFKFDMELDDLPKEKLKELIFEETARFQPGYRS
Sequence of matrix metalloproteinase-9 (MMP-9) (P14780 94-707): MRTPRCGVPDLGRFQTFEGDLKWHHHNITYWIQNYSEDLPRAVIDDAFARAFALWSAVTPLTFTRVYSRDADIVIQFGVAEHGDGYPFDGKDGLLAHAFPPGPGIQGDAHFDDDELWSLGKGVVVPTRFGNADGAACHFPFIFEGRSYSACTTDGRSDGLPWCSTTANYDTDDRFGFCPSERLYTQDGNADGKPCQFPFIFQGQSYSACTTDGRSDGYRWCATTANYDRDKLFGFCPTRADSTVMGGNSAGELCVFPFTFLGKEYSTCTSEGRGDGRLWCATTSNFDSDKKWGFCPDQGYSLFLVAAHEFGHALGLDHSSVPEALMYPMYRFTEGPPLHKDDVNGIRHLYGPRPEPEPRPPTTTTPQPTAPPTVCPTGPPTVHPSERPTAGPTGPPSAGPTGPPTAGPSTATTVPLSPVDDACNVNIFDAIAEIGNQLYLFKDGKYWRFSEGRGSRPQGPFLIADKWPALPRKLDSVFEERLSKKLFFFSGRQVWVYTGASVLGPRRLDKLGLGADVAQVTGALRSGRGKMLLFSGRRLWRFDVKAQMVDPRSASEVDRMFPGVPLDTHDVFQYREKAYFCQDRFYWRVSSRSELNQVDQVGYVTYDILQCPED
Sequence of tumor necrosis factor (TNF-α) (P01375 77-233 limits assumed): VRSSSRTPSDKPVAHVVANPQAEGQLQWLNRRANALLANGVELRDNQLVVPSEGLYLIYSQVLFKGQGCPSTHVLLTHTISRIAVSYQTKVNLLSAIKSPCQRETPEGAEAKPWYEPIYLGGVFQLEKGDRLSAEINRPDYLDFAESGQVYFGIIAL

| Structure (SMILES) | Kd [1] | kon [1] | koff [1] | Kd [4] | other results |
| --- | --- | --- | --- | --- | --- |
| CC(C)=CCc1cc2c(cc1O)O[C@H](c1ccc(O)cc1)CC2=O [Bavachin] | 26.6 µM | 9290 M⁻¹ s⁻¹ | 0.247 s⁻¹ | – | – |
| COc1cc2c(cc1CC=C(C)C)C(=O)C[C@@H](c1ccc(O)cc1)O2 [Bavachinin A] | 6.05 µM | – | – | – | – |
| COc1ccc(-c2coc3cc(O)ccc3c2=O)cc1 [Formononetin] | – | – | – | – | Kd [2]: 32.5 µM |
| O=C(/C=C/c1ccc(O[C@@H]2O[C@H](CO)[C@@H](O)[C@H](O)[C@H]2O)cc1)c1ccc(O)cc1O [Isoliquiritin] | – | – | – | 2.7 µM | Kd [3]: 3.6 µM |

Continued, in another order:

| Kd [1] | kon [1] | koff [1] | Kd [4] | Structure (SMILES) | other results |
| --- | --- | --- | --- | --- | --- |
| 382 µM | 258 M⁻¹ s⁻¹ | 0.0984 s⁻¹ | 105 µM | O=C1C[C@@H](c2ccc(O[C@@H]3O[C@H](CO)[C@@H](O)[C@H](O)[C@H]3O)cc2)Oc2cc(O)ccc21 [Liquiritin] | kon ([4]; read-out: Ka (association rate constant)): 251 M⁻¹ s⁻¹; koff ([4]; read-out: Kd (dissociation rate constant)): 0.0264 s⁻¹ |
| 41.4 µM | – | – | – | COc1ccc(-c2coc3cc(O[C@@H]4O[C@H](CO)[C@@H](O)[C@H](O)[C@H]4O)ccc3c2=O)cc1 [Ononin] | – |
